ChEMBL document CHEMBL1141165, “Novel 8-substituted dipyridodiazepinone inhibitors with a broad-spectrum of activity against HIV-1 strains resistant to non-nucleoside reverse transcriptase inhibitors” (J Med Chem, 2005)
pEC50, pIC50: −log10 of the molar value.

Assays:
[1] = molecular target: T1, Human immunodeficiency virus type 1 reverse transcriptase (Human immunodeficiency virus 1, UniProt Q72547, K103N/Y181C); experiment: Effective concentration towards HIV-1 K103N/Y181C mutant reverse transcriptase activity by 50% measured in cellular assay
Procedure, shortened: (§1)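 C8166 T-lymphocytes infected at MOI 0.001 with HIV-1 carrying wild-type or mutant RT, then grown 3 days with serial compound dilutions in RPMI 1640 + 10% FBS, 10 μg/mL gentamycin, 10 μM β-mercaptoethanol (also the diluent). Supernatant pooled from eight replica wells; extracellular p24 measured by HIV-1 p24 antigen kit.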

[2] = molecular target: T1, Human immunodeficiency virus type 1 reverse transcriptase; experiment: Inhibitory activity of compound dissolved in DMSO was determined against HIV-1 (K103N/Y181C) mutant reverse transcriptase (1-2 nM) by using [3H]-dGTP (71 nM) as substrate, 50 mM Tris/HCl buffer, pH 7.8, incubated for 1 hr at 37 degrees C
Procedure, shortened: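 RT at ≈3 nM preincubated 15 min at room temperature with inhibitor, then substrate added. Final mix: 50 mM Tris/HCl pH 7.8, 60 mM NaCl, 2 mM MgCl2, 6 mM DTT, 2 mM GSH, 0.02% Chaps, 3% DMSO, 179 nM poly rC, 18 nM biotin-dG15, 288 nM dGTP, 71 nM 3H-dGTP, 1–2 nM enzyme, inhibitor 10 μM–0.5 nM. Reaction 1 h at 37 °C, quenched with EDTA plus streptavidin SPA beads, CsCl added, scintillation counted.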

[3] = molecular target: T2, Human immunodeficiency virus type 1 reverse transcriptase (Human immunodeficiency virus 1, UniProt Q72547); experiment: Inhibitory activity of compound dissolved in DMSO was determined against HIV-1 wild type reverse transcriptase (1-2 nM) by using [3H]dGTP (71 nM) as substrate, 50 mM Tris/HCl buffer, pH 7.8, incubated for 1 h at 37 degrees C
Procedure, shortened: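 Wild-type RT preincubated 15 min at room temperature with inhibitor. Final reaction: Tris/HCl 50 mM pH 7.8, NaCl 60 mM, MgCl2 2 mM, DTT 6 mM, GSH 2 mM, Chaps 0.02%, DMSO 3%, poly rC 179 nM, biotin-dG15 18 nM, dGTP 288 nM, 3H-dGTP 71 nM, enzyme 1–2 nM, inhibitor 10 μM–0.5 nM. Run 1 h at 37 °C, EDTA-quenched, read with streptavidin SPA beads.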

[4] = molecular target: T2, Human immunodeficiency virus type 1 reverse transcriptase; experiment: Effective concentration towards HIV-1 wild type reverse transcriptase activity by 50% measured in cellular assay
Procedure, shortened: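 C8166 T-lymphocytes infected at MOI 0.001 with wild-type HIV-1, then cultured 3 days with serial compound dilutions in RPMI 1640 containing 10% FBS, gentamycin and 10 μM β-mercaptoethanol. Supernatants pooled from eight replicate wells. Extracellular p24 measured by antigen immunoassay.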

C8166 [5] = experiment: Inhibition of HIV replication in T-lymphocyte cell line C8166 infected with V106A mutant reverse transcriptase upon incubation with the compound for 3 days; assay type: functional, Homo sapiens; procedure, shortened: as §1
C8166 [6] = experiment: Inhibition of HIV replication in T-lymphocyte cell line C8166 infected with Y188L mutant reverse transcriptase upon incubation with the compound for 3 days; assay type: functional, Homo sapiens; procedure, shortened: as §1
C8166 [7] = experiment: Inhibition of HIV replication in T-lymphocyte cell line C8166 infected with K103N/L100I mutant reverse transcriptase upon incubation with the compound for 3 days; assay type: functional, Homo sapiens; procedure, shortened: as §1
C8166 [8] = experiment: Inhibition of HIV replication in T-lymphocyte cell line C8166 infected with K103N/P225H mutant reverse transcriptase upon incubation with the compound for 3 days; assay type: functional, Homo sapiens; procedure, shortened: as §1
C8166 [9] = experiment: Inhibition of HIV replication in T-lymphocyte cell line C8166 infected with K103N/V108I mutant reverse transcriptase upon incubation with the compound for 3 days; assay type: functional, Homo sapiens; procedure, shortened: as §1

| SMILES | pEC50 [1] | pIC50 [2] | pIC50 [3] | pEC50 [4] | Antiviral activity (C8166 [5]) | Antiviral activity (C8166 [6]) | Antiviral activity (C8166 [7]) | Antiviral activity (C8166 [8]) | Antiviral activity (C8166 [9]) |
| --- | --- | --- | --- | --- | --- | --- | --- | --- | --- |
| CCN1c2ncc(CCOc3ccc(C(=O)O)cc3C)cc2C(=O)N(C)c2ccc(Cl)nc21 | 8.09 | 7.19 | 8.00 | 8.80 | – | – | – | – | – |
| CCc1cc(C(=O)O)ccc1OCCc1cnc2c(c1)C(=O)N(C)c1cccnc1N2CC | 7.62 | 6.37 | 7.72 | 8.66 | – | – | – | – | – |
| CCN1c2ncc(CCOc3ccc(C(=O)O)cc3Br)cc2C(=O)N(C)c2cccnc21 | 7.46 | 6.52 | 7.74 | 8.49 | – | – | – | – | – |
| CCN1c2ncc(CCOc3ccc(C(=O)O)cc3C)cc2C(=O)N(C)c2ccc(F)nc21 | 7.85 | 6.82 | 7.82 | 8.82 | 27 nM | 27 nM | 3 nM | 2 nM | 4 nM |
